Compounds with a hit are over-represented: about 4.3% of the library has one in this group of screens.
CHO parental Ca = signal in parental CHO cells, OX1R antagonist counter-screen | parental CHO-K1, ATP-induced calcium, Fluo-8 fluorescence | inhibition, % at 5.6 µM | actives 0.63% (n = 330,000);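 active = inhibition above that plate's mean sample inhibition plus 3 SD, cut at about 26% in these data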;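 note: 0% = ATP-challenged DMSO wells and 100% = DMSO wells without ATP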
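Measured by: calcium-sensitive Fluo-8 fluorescence / Test system: CHO parental line / Controls: ATP-challenged DMSO wells low, unchallenged DMSO wells high / Measure: % inhibition / Compound: single nominal dose of 5.6 µM per compound / Replicates: single well per compound, no replicates / Reagent: ATP as calcium-mobilizing challenge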
TAAR1 agonist = human TAAR1 agonism | activation, % at 3 µM | Q96RJ0 | actives 0.99% (n = 360,000) | CHO RD-HGA16 TAAR1, Fluo-8 calcium fluorescence; vehicle wells 0%, saturating PEA agonist 100%;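 active = activation above the mean activation of all test compounds in the run plus 3 SD, cut at about 38% in these data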
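Benchmarks: low control DMSO, high control PEA (EC100); System: CHO RD-HGA16 cells carrying human TAAR1 plus Gα16; Detection: Fluo-8 fluorescence, 5 s baseline then 140 s kinetic read; Schedule: 17-24 h plating, Fluo-8 75 min 37 °C, 30 min RT; Read-out basis: % activation from peak over basal fluorescence ratio, DMSO-to-PEA scaled.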
OX1R antag-1 = blocks the human orexin 1 receptor; actives 1.8% (n = 330,000); O43613; inhibition, % at 6.6 µM; OX1R-expressing cells, FRET antagonist read-out; in the data active = inhibition mostly above about 38%, no sharp cut-off; inactive = mostly below about 40%;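 note: 0% = agonist challenge alone and 100% = reference antagonist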
TAAR1 antagonist = human TAAR1 antagonism; Q96RJ0; CHO RD-HGA16 TAAR1, Fluo-8 calcium fluorescence, antagonist; AID 624466; actives 1.5% (n = 360,000); inhibition, % at 3 µM;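 active = inhibition above a per-plate cutoff, the mean inhibition of test compounds on that plate plus 3 SD, cut at about 49% in these data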;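 note: 0% = DMSO plus EC80 beta-PEA response and 100% = DMSO alone without agonist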
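System: RD-HGA16 CHO cells with stable hTAAR1 and Gα16 | Probe or stimulus: EC80 β-phenethylamine stimulus | Dosing: 3 µM, single point | Times: Dye loading 75 min at 37 °C, then 30 min room temperature | Measured by: Fluo-8 calcium-sensitive fluorescence | Read-out basis: % inhibition of agonist calcium response | Replicates: n of 1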
OX1R antag-2 = blocks the human orexin 1 receptor | inhibition, % at 5 µM | CHO/OX1R cells, Fluo-8 calcium fluorescence, orexin A | O43613 | actives 0.43% (n = 330,000) | AID 434989;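 active = inhibition above its plate's threshold, mean inhibition of all tested compounds on the plate plus 3 SD, cut at about 37% in these data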;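 note: 0% = orexin A challenge wells and 100% = SB-334867-A antagonist wells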
GalR3 antag = blocks the human galanin receptor 3 | HEK293 GalR3-CNG cAMP membrane potential fluorescence; galR3 body fused to GalR1 C-terminus | actives 0.44% (n = 360,000) | inhibition, % at 3 µM | O60755;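 active = inhibition above the screen-wide average plus 3 SD, cut at about 13% in these data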;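 note: forskolin and galanin both at EC90 stimulate the cells; cAMP rise reported by CNG channel membrane potential dye signal; 0% = forskolin plus galanin with DMSO and 100% = forskolin alone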
Target sequence (O60755 1-299 limits assumed): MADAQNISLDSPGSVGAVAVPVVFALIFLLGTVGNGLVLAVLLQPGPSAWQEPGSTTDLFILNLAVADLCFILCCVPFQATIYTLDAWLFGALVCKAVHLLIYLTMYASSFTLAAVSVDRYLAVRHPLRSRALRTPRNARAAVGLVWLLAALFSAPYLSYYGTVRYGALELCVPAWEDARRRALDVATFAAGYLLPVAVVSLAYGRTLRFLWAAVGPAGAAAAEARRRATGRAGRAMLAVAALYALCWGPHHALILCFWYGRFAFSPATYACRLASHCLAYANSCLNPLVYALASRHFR
TAAR1 ag confirm = confirmation of human TAAR1 agonists. activation, % at 3 µM. AID 651783. actives 82% (n = 2,400). shares compounds with TAAR1 agonist. CHO RD-HGA16 TAAR1, Fluo-8 calcium fluorescence; scaled: DMSO 0%, maximal phenethylamine 100%;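 active = activation above a cutoff set at the run's mean compound activation plus 3 SD, cut at about 39% in these data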
Ga16 nonsel ag = nonselective agonism, TAAR1 counter-screen; shares compounds with TAAR1 agonist; CHO-Ga16 parental, Fluo-8 calcium fluorescence; normalized to maximal ATP response, DMSO zero; actives 50% (n = 2,400); activation, % at 3 µM; AID 651787;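 active = activation above the run cutoff, the mean activation over all tested wells plus 3 SD, cut at about 12% in these data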;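 note: 0% = DMSO wells and 100% = maximal ATP response on the peak over basal ratio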
TAAR1 desensitize = human TAAR1 agonist that also desensitizes the receptor | shares compounds with TAAR1 agonist | AID 651951 | inhibition, % at 3 µM | actives 46% (n = 2,400) | CHO RD-HGA16 hTAAR1, Fluo-8 calcium, beta-PEA response inhibition;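 active = inhibition above the run cutoff, the mean inhibition of all test compounds plus 3 SD, cut at about 49% in these data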;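 note: beta-PEA stimulus applied at its EC80; loss of beta-PEA calcium signal after compound pretreatment read as receptor desensitization; 0% = DMSO with beta-PEA at EC80 and 100% = DMSO alone without agonist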
Ga16 antag count = nonselective Ga16 antagonism, counter-screen; shares compounds with TAAR1 agonist; CHO-Ga16 ATP-induced calcium, Fluo-8 fluorescence; inhibition, % at 3 µM; actives 39% (n = 2,400); AID 651952;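 active = inhibition above the plate's mean compound inhibition plus 3 SD, computed per plate, cut at about 22% in these data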;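 note: 0% = EC80 ATP with DMSO and 100% = DMSO wells without ATP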
Starred values were filed as active, the others as inactive; . = no result given.

SMILES	CHO parental Ca	TAAR1 agonist	OX1R antag-1	TAAR1 antagonist	OX1R antag-2	GalR3 antag	TAAR1 ag confirm	Ga16 nonsel ag	TAAR1 desensitize	Ga16 antag count
CN(C)c1ccc(S(=O)(=O)NCC(=O)NCc2ccccc2)cc1[N+](=O)[O-]	-21	79*	11	48	-24	-2	12	4	0	-6
COc1cc(/C=N/NC(N)=S)ccc1OCC(=O)Nc1ccc(C)c(C)c1	30	29	21	41	-7	5	.	.	.	.
COc1ccccc1Nc1nc(N)nc(CN2CCc3ccccc3C2)n1	-20	43*	18	-8	-32	-3	54*	1	-3	6
CCCCN(Cc1nc2ccccc2c(=O)[nH]1)C(=O)COc1ccc(F)cc1Cl	-10	2	3	-19	-7	-3	.	.	.	.
O=C(CCCN1C(=O)c2ccccc2C1=O)N1CCc2ccccc2C1	-11	69*	14	21	-21	-1	83*	0	46	11
CC1(C)CC(=O)C(C=NCCc2ccc(O)cc2)=C(O)C1	-7	66*	16	32	-11	-5	106*	0	79*	-4
O=C(NCCc1cccs1)c1ccc(CS(=O)Cc2cccc(Cl)c2)o1 (configuration not stated)	.	63*	.	22	.	-6	57*	1	39	5
COc1cc(NC(=O)c2ccc(Cl)cc2)c2ncccc2c1	.	6	.	11	.	-5	.	.	.	.
Cc1ccc(NC(=O)c2ccc3nccnc3c2)c(C)c1	7	1	25	-16	-2	2	.	.	.	.
O=C(Cn1nnc(N2CCCC2)n1)N/N=C/c1ccc(Cl)cc1	-20	58*	7	-4	-17	-4	85*	5	28	2
COc1ccc(CNC(=O)[C@@H](Cc2ccccc2)NC(=O)[C@H]2O[C@@H](n3cnc4c(=O)[nH]c(N)nc43)[C@H](O)[C@@H]2O)cc1	.	1	.	-12	.	-3	.	.	.	.
OCC(O)C1OC(c2ccccc2)OC(CO)C1O (configuration not stated)	.	1	.	12	.	7	.	.	.	.
Cc1nc(N)c2c(Cc3cccc4ccccc34)nn(C(C)(C)C)c2n1	-43	47*	20	-22	-48	-2	41*	7	-13	-14
O=C(CCS(=O)(=O)c1ccc2c(c1)NC(=O)CO2)NCCc1ccccc1	-2	66*	9	27	-12	-6	62*	-1	5	-1
Nc1nc(Nc2cccc(F)c2)nc2ccccc12	-9	98*	57*	82*	3	-5	91*	5	94*	6
Cc1ccccc1-c1nc(CS(=O)(=O)CC(=O)NCCc2ccccc2)c(C)o1	-16	72*	22	24	-28	-2	76*	4	63*	16
Cc1ccccc1C(=O)N1CCC(C(=O)OCc2ccccc2Cl)CC1	-9	20	4	15	-14	-6	.	.	.	.
Cn1c(N/N=C\c2cccc(O)c2)cc(=O)n(C)c1=O	-9	52*	11	7	-10	-4	77*	1	15	5
COc1ccc(CCNCC(O)COc2cccc(C(C)=O)c2)cc1OC (configuration not stated)	-18	22	6	-24	-29	-10	.	.	.	.

Bioassay records deposited in PubChem BioAssay by The Scripps Research Institute Molecular Screening Center.
